An excerpt weighted towards active compounds, which were near 1.6% of everything screened.
14-3-3 Bad PPI: inhibitors of 14-3-3 zeta/Bad binding, primary screen, biochemical, TR-FRET, bovine 14-3-3 zeta; TR-FRET 14-3-3zeta/Dy647-pBad peptide displacement, 1 h; AID 781, 2007; 14-3-3 protein zeta/delta (Bos taurus), P63103; actives 0.71% (n = 220,000); inhibition, % at 21.7 µM;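 active means inhibition above about 70%, limit read from the data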;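 further: 0% = full 14-3-3 plus peptide FRET controls and 100% = background without 14-3-3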
Target sequence (P63103 whole entry, looked up): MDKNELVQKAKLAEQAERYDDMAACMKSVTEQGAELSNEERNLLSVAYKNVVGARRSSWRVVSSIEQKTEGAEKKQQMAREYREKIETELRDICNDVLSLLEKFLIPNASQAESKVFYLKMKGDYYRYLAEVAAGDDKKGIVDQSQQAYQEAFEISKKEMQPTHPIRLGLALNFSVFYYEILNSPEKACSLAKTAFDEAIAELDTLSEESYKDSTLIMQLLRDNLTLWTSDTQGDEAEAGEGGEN
eIF4E 4G PPI: eIF4E–eIF4G protein interaction inhibitors, primary screen, biochemical, uHTS, TR-FRET, eIF4GI fragment; TR-FRET eIF4E-eIF4GI(517-606) binding, 2 h; Eukaryotic translation initiation factor 4E (Mus musculus) + Eukaryotic translation …; inhibition, % at 21.7 µM; actives 0.37% (n = 220,000);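 further: 0% = full FRET control wells and 100% = background wells lacking eIF4GI fragment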
TbMetRS inhib: T. brucei MetRS inhibitors, primary screen, biochemical, luminescence; inhibition, % at 11.9 µM; AID 624268, 2012; purified T. brucei MetRS, ATP depletion, Kinase-Glo luminescence; actives 0.4% (n = 360,000); methionyl-tRNA synthetase (Trypanosoma brucei brucei);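 active means inhibition above a per-plate cutoff of the control wells' mean inhibition plus 3 SD, cut at about 5.5% in these data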;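 further: 0% = DMSO wells median and 100% = median of wells with control inhibitor compound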
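Measured by: Kinase-Glo luciferase luminescence reporting remaining unconsumed ATP. Material: purified T. brucei MetRS enzyme. Doses: 11.9 µM compound single dose, 0.9% DMSO. Medium: HEPES buffer containing pyrophosphatase, BSA, spermine, DTT. Times: 15 min preincubation, 2 h reaction, all 25 °C. Reagent: methionine, ATP and bulk E. coli tRNA.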
p97 ATPase inh: inhibitors of human p97 ATPase, primary screen, biochemical. Transitional endoplasmic reticulum ATPase (Homo sapiens), P55072. recombinant p97 ATPase, Kinase-Glo ATP luminescence, 3 h. inhibition, % at 8 µM. actives 0.42% (n = 220,000). AID 1481, 2009; in the data active means inhibition above about 15%;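 further: 0% = DMSO vehicle and 100% = wells lacking enzyme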
SUMO HTRF inh: inhibitors of in vitro SUMOylation cascade, primary screen, biochemical, HTRF, uHTS | HTRF SUMOylation assay, SAE1/SAE2 + UBC9 | inhibition, % at 35 µM | actives 0.36% (n = 290,000); in the data active means inhibition above about 50%, passing the limit was not always enough
NCF1 inh: p47phox/p22phox peptide binding inhibitors, primary screen, biochemical, uHTS, NADPH oxidase regulatory subunit; Neutrophil cytosol factor 1 (Homo sapiens), P14598; fluorescence polarization, 2 h; inhibition, % at 24.7 µM; actives 0.53% (n = 220,000);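 further: 0% = p47phox with labelled peptide and 100% = labelled peptide alone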
Target sequence (P14598 whole entry, looked up): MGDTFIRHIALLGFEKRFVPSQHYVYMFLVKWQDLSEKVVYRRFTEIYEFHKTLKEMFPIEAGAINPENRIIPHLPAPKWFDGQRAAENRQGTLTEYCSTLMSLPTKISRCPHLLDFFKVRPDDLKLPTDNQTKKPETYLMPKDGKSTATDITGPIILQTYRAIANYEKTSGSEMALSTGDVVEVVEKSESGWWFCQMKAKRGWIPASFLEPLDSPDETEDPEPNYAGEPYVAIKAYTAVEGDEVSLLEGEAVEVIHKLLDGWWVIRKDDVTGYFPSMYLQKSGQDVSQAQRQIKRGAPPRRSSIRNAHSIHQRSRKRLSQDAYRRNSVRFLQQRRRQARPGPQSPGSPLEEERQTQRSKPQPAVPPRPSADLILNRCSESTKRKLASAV
Starred values were filed as active, the others as inactive; [ ] = another dose, or the depositor's remark.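 How the source made its calls, unless noted: active means inhibition above about 30% (limit read from the data); inactive means the rest.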

`CC(C)(C)c1ccc(-c2nnc(SCC(=O)c3ccc4c(c3)OCCO4)o2)cc1` gave 14-3-3 Bad PPI 87.1*, eIF4E 4G PPI 3.8, TbMetRS inhib -0.1, p97 ATPase inh -3.4, SUMO HTRF inh -12.5 and NCF1 inh -9.2.
Screening CCOC(=O)c1ccc(NC2c3ncccc3C(=O)N2Cc2ccc(F)cc2)cc1 (centres undefined) returned 14-3-3 Bad PPI 85.6*, eIF4E 4G PPI 0.9, TbMetRS inhib 0.0, p97 ATPase inh 2.1, SUMO HTRF inh 22.2 and NCF1 inh 1.5.
CC1(C(=O)O)CCCN(C(=O)C2(c3ccc(Cl)cc3)CCCC2)C1 (centres undefined) was read as TbMetRS inhib -0.3.
CN(C)c1ccc(CNCCC2CCOC(C)(C)C2)cc1 (centres undefined) was read as 14-3-3 Bad PPI 91.8*, eIF4E 4G PPI -6.9, p97 ATPase inh 5.2, SUMO HTRF inh 17.4 and NCF1 inh -10.8.
Screening CCc1nnc(NC(=O)CCC(=O)N2CCCC2)s1 returned 14-3-3 Bad PPI 0.1, eIF4E 4G PPI -4.0, TbMetRS inhib -0.4, p97 ATPase inh 1.0, SUMO HTRF inh 7.6 and NCF1 inh 89.9*.
`O=C(Cc1ccc(Br)cc1)Nc1ccccc1Cl` gave 14-3-3 Bad PPI -11.1, eIF4E 4G PPI 1.9, TbMetRS inhib -0.7, p97 ATPase inh -4.5, SUMO HTRF inh 12.6 and NCF1 inh -0.6.
`COc1ccc(Oc2c(OC)cc(NCc3ccc(CN)cc3)c3ncccc23)cc1` gave TbMetRS inhib -0.2.
`Cc1cc(=O)oc2cc(OCC(=O)c3ccc4c(c3)NC(=O)CO4)ccc12` gave 14-3-3 Bad PPI 70.6*, eIF4E 4G PPI 13.3, TbMetRS inhib 1.0, p97 ATPase inh 4.0, SUMO HTRF inh 31.1 and NCF1 inh 37.5*.
`Cc1cc(Br)ccc1NC(=O)CN(C)C(=O)c1ccc(-n2cncn2)c([N+](=O)[O-])c1` gave TbMetRS inhib 2.9.
`Cc1c(N)c(C(C)(C)C)cc(C(C)(C)C)c1[N+](=O)[O-]` gave 14-3-3 Bad PPI -11.7, eIF4E 4G PPI -0.8, TbMetRS inhib -0.5, p97 ATPase inh -1.2, SUMO HTRF inh -28.6 and NCF1 inh -2.1.
Screening Cc1cc(C)cc(Oc2coc3c(CN(C)C)c(O)ccc3c2=O)c1 returned TbMetRS inhib -0.2 and SUMO HTRF inh 51.3*.
`O=C(CSc1nc2ccccc2[nH]1)NCc1ccco1` gave 14-3-3 Bad PPI 2.9, eIF4E 4G PPI -0.7, TbMetRS inhib -0.6, p97 ATPase inh 5.7, SUMO HTRF inh 19.9 and NCF1 inh -1.9.
Screening O=P(O)(COc1ccccc1)COc1ccccc1 returned 14-3-3 Bad PPI 71.8*, eIF4E 4G PPI 2.1, TbMetRS inhib -0.3, p97 ATPase inh 3.8, SUMO HTRF inh 15.6 and NCF1 inh -9.6.
Screening C(=N\Nc1ccccc1)/c1ccc(N2CCOCC2)cc1 returned 14-3-3 Bad PPI 88.3*[fluorescence artefact?], eIF4E 4G PPI -2.9, TbMetRS inhib 0.0, p97 ATPase inh -2.6, SUMO HTRF inh 26.2 and NCF1 inh -3.6.
Screening Cc1c(C(=O)N2CCCC2)sc(NC(=O)c2ccccc2)c1C#N returned 14-3-3 Bad PPI 77.8*[fluorescence artefact?], eIF4E 4G PPI -0.2, TbMetRS inhib 0.0, p97 ATPase inh 2.7, SUMO HTRF inh 0.5 and NCF1 inh -26.7.
c1ccc(Nc2ncnc3c2oc2ccccc23)cc1 was read as 14-3-3 Bad PPI 70.6*, eIF4E 4G PPI 3.1, TbMetRS inhib -0.5, p97 ATPase inh 7.4, SUMO HTRF inh 9.5 and NCF1 inh -8.4.
For Cc1ccc(C)c(NC(=O)CCC(=O)N/N=C/c2cccnc2)c1 the results were TbMetRS inhib -0.6 and SUMO HTRF inh -5.4.
`CN1CCCN(S(=O)(=O)c2ccc(Cl)c(Cl)c2)CC1` gave 14-3-3 Bad PPI -4.2, eIF4E 4G PPI -1.1, TbMetRS inhib -0.6, p97 ATPase inh 0.2, SUMO HTRF inh 23.3 and NCF1 inh 7.4.
`COc1ccc(CCNC(=O)c2cc3c(=O)n4ccccc4nc3n(Cc3ccco3)c2=N)cc1OC` gave TbMetRS inhib -0.2 and SUMO HTRF inh 17.2.
For Cc1ccc(C)n1-n1c(C)nc2scc(-c3cccs3)c2c1=O the results were 14-3-3 Bad PPI -4.4, eIF4E 4G PPI 8.0, TbMetRS inhib 0.2, p97 ATPase inh 14.8*, SUMO HTRF inh 15.8 and NCF1 inh -8.0.
`COc1cc(CO)c(Br)cc1OCC(N)=O` gave 14-3-3 Bad PPI 81.9*, eIF4E 4G PPI 1.1, TbMetRS inhib -0.1, p97 ATPase inh -0.4, SUMO HTRF inh 2.7 and NCF1 inh -2.6.
CO[C@@H]1CN(C)C(=O)c2ccc(NC(=O)c3ccccc3F)cc2OC[C@@H](C)N(CC2CCOCC2)C[C@@H]1C was read as TbMetRS inhib 0.1.
`O=C(c1cc(=O)c2ccccc2o1)N(Cc1ccccc1)C1CCS(=O)(=O)C1` (centres undefined) gave TbMetRS inhib 0.2 and SUMO HTRF inh 8.6.
Screening COc1ccc(C(=O)N2CCC(N3CCN(c4ccccc4)CC3)CC2)cc1 returned 14-3-3 Bad PPI 89.1*, eIF4E 4G PPI 1.0, TbMetRS inhib -1.2, p97 ATPase inh -6.5, SUMO HTRF inh 2.0 and NCF1 inh -3.9.
CCOC(=O)[C@]12CCCC=C1N(Cc1ccco1)C(=O)[C@H](CC(=O)NCCC(C)C)C2 was read as TbMetRS inhib -0.5.
`COc1ccc(/C=C/C(=O)NC(=S)Nc2cc3oc4ccccc4c3cc2OC)cc1` gave 14-3-3 Bad PPI -3.6, eIF4E 4G PPI 0.3, TbMetRS inhib -0.3, p97 ATPase inh 6.0, SUMO HTRF inh 10.7 and NCF1 inh 20.0.
CCc1cc(Cn2nc(-c3ccccc3)cc2C(=O)NCc2cccc(C(F)(F)F)c2)on1 was read as TbMetRS inhib 0.8.
COc1ccc(-c2noc(CCCC(=O)NCC3CCCO3)n2)cc1 (centres undefined) was read as TbMetRS inhib 0.0 and SUMO HTRF inh 3.7.

Source: PubChem (several laboratories)
